rCAG binder = r(CAG) repeat RNA binding. 370,000 tested, 1.3% active. AID 651821. TO-PRO-1 dye displacement fluorescence. inhibition, % at 3 µM;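 active means inhibition above the plate cutoff, the mean of all test compounds on that plate plus 3 SD, cut at about 35% in these data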;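 further: higher means more dye released from RNA so lower well fluorescence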
Rev-erbA mod = modulates human Rev-erb alpha binding to DNA; P20393; Rev-erbα–FITC-DNA binding, fluorescence polarization, 90 min; activity, % at 10 µM; 370,000 tested, 0.79% active; AID 1259318;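 active means activity above about 14%, limit read from the data; passing the limit was not always enough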
NR2E3 ag-1 = activates human NR2E3 receptor. inhibition of corepressor binding, % at 3.98 µM. 360,000 tested, 0.35% active. Q9Y5X4. AID 602229. CHO-S Gal4-NCOR/VP16-NR2E3 two-hybrid, luciferase;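 active means inhibition above the mean of all tested compounds plus 3 SD, cut at about 70% in these data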;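 further: higher means lower luciferase signal from less NR2E3 corepressor binding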
Target sequence (Q9Y5X4 whole entry, looked up, the tested form may be a part): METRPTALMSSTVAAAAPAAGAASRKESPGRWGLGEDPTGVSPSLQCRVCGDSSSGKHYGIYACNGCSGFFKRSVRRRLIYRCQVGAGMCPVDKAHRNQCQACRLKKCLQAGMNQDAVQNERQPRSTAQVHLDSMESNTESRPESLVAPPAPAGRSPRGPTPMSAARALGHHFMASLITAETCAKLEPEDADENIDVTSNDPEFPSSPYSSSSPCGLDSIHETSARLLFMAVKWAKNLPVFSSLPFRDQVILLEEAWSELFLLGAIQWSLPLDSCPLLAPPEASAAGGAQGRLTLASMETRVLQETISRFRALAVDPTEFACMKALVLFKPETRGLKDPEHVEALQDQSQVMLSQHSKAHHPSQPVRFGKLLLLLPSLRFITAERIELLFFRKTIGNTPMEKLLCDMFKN
NR2E3 ag-2 = agonists of human nuclear receptor NR2E3; Q9Y5X4; GST-NR2E3/biotin-RetCOR TR-FRET, 1536-well; inhibition of corepressor binding, % at 4.78 µM; 320,000 tested, 0.12% active;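 active means percent inhibition above the cutoff of mean plus 3 SD of all tested compounds, set per screening campaign, cut at about 20% in these data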
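System: GST-NR2E3 and biotin-RetCOR proteins; probe or stimulus: 7 nM biotin-RetCOR; doses: compound at 4.8 µM, single dose; schedule: Compound–protein incubation for 5 h at 4 °C; detection: time-resolved FRET; read-out: percent inhibition; controls: biotin wells as high control, 0.6% DMSO wells as low control; format: 1536-well plates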
PG9 Ab binder = small molecules binding HIV-1 gp120 antibody PG9; TR-FRET gp120-PG9 antibody binding; inhibition, % at 6.7 µM; 360,000 tested, 0.43% active; AID 624416; in the data active means inhibition above about 8.5%
Hits are given with their value; n = inactive; x = not tested or not shown. Compounds with a hit are over-represented: about 2.6% of the library has one in this group of screens.

SMILES | rCAG binder | Rev-erbA mod | NR2E3 ag-1 | NR2E3 ag-2 | PG9 Ab binder
O=C(NCc1ccccc1)C(c1ccc(C(F)(F)F)cc1)n1c(=O)c(-c2ccco2)nc2ccccc21 (stereo not given) | 36.4 | n | x | x | n
C#Cc1ccc([C@@H]2C=C(C(=O)N3CCN(Cc4ccccc4)CC3)O[C@H](OCCCCO)C2)cc1 | x | x | 75.4 | n | x
CN(c1ccc(OCC(=O)Nc2ccccc2C(=O)O)cc1)S(=O)(=O)c1ccc(Cl)cc1 | 55.0 | n | n | x | n
CCCCCNC(=O)C(c1ccccc1F)n1c(=O)c(-c2ccco2)nc2ccccc21 (stereo not given) | 39.7 | n | x | x | n
CCOC(=O)CSc1nc(-c2ccccn2)ncc1OC | n | n | n | n | n
O=C(O)c1cccc2cccc(-c3c4ccc(=O)c(O)c-4oc4c(O)c(O)ccc34)c12 | 91.8 | n | n | x | n
Cc1cccc(N=C2NC(=O)S/C2=C\c2ccco2)c1 | n | n | n | n | n
COc1ccc(Cc2nnc(NC(=O)C(C)C)s2)cc1 | n | n | n | n | n
CCCCN1C(=O)N2CCc3ccccc3C2CS1(=O)=O (stereo not given) | n | n | x | x | x
COc1ccc(S(=O)(=O)N2CCN(c3c(C)cccc3C)CC2)cc1OC | n | n | n | n | n
O=C(COc1ccc2c(-c3ccccc3)cc(=O)oc2c1)N[C@H](Cc1c[nH]c2ccccc12)C(=O)O | 40.3 | n | n | n | n
CC(C)Oc1cc(F)ccc1-c1cc(C(=O)NCc2ccccc2)[nH]n1 | n | n | n | x | n
Cc1oc(-c2ccc(F)cc2)cc1-c1nn2c(-c3ccoc3C)nnc2s1 | 36.3 | n | n | n | n
CCCc1ccc(OCC(=O)Nc2cc(S(=O)(=O)CC)ccc2O)cc1 | 35.5 | n | n | n | n
Cc1cccc(OCC(=O)Nc2ccc(C(=O)Nc3ccccc3C(=O)O)cc2)c1C | 41.1 | n | n | n | n
C=CCOc1cccc(C2/C(=C(\O)c3ccc4c(c3)OCCO4)C(=O)C(=O)N2Cc2cccnc2)c1 (stereo not given) | n | n | n | n | 13.6
CCCCCCc1c(C)c2ccc(OCC(=O)N3CCC[C@H]3C(=O)O)c(C)c2oc1=O | 41.5 | n | n | n | n
Cc1ccc(Cc2c(-c3ccco3)nc3c(C)cc(Br)cn23)cc1 | n | n | n | x | n
CC1Cc2ccccc2N1C(=O)CSc1ncccn1 (stereo not given) | n | n | n | n | n
C=CCSc1nnc2c(n1)OC(c1c(C)[nH]n(-c3ccccc3)c1=O)Nc1ccccc1-2 (stereo not given) | 40.9 | n | n | n | n
COc1ccc(-c2nc3ccc(Cl)cn3c2Cc2ccsc2)cc1OC | n | n | n | x | n
CC1(C)CC(=O)C=C(c2ccccc2-c2cccc(C(N)=O)c2)C1=O | n | n | x | x | n
C=CCN=C1NC(c2ccccc2C(F)(F)F)C(C(=O)OC)=C(C)N1Cc1ccccc1C(F)(F)F (stereo not given) | n | n | x | x | n
O=C(O)c1cc(N/N=C/c2ccc(N3CCOCC3)s2)ccc1Cl | 75.3 | n | n | n | n
CCCSC1=N/C(=C\C=C\c2ccco2)C(=O)S1 | 76.4 | n | n | n | n
SMILES | rCAG binder | Rev-erbA mod | NR2E3 ag-1 | NR2E3 ag-2 | PG9 Ab binder
CC(C)OCCCNC(=O)c1cc(-c2cccs2)nc2ccccc12 | n | n | n | n | n
O=S(=O)(c1ccc2nc(-c3ccco3)c(-c3ccco3)nc2c1)N1CCOCC1 | 69.3 | n | n | n | n
COCCCNC(=O)C[C@H]1C[C@@]2(C(=O)OC)C(=C[C@H](C(C)(C)C)O[C@@H]2C)N(CCc2ccc(OC)c(OC)c2)C1=O | n | n | x | x | n
CC(C)Cc1ccc(CN2C(C)C(=O)N(Cc3cn(Cc4ccco4)nn3)CCS2(=O)=O)cc1 (stereo not given) | 50.6 | n | n | x | n
CCOC(=O)Nc1sc2c(c1C#N)CCC(C)C2 (stereo not given) | x | x | n | n | x
NNc1ccc([N+](=O)[O-])c2[nH][nH]c(=O)c12 | 41.6 | n | n | x | n
N#Cc1c(C(F)(F)F)cc(-c2ccc(Cl)cc2)[nH]c1=O | 37.5 | n | n | n | n
O=C(Nc1ccccc1Cl)c1cc(C2CCCN(C(=O)c3cccs3)C2)on1 (stereo not given) | n | n | n | x | n
COc1cccc2cc(C(=O)CS(=O)(=O)c3ccc(Cl)cc3)c(=O)oc12 | 46.8 | n | n | n | n
CC(=O)Nc1cccc(Nc2nc(-c3ccccc3)nc3ccccc23)c1 | n | n | n | n | n
O=C(O)c1ccc(-c2ccc(/C=C3\NC(=O)N(Cc4ccc(Cl)cc4)C3=O)o2)cc1Cl | 53.0 | n | n | x | n
COc1ccc(NC(=O)c2cnc(SCC(=O)NCCc3ccccc3)n(C)c2=O)cc1 | n | n | n | n | n
Nc1cc(=O)[nH]c(SCC(=O)Nc2ccc3c(c2)CCC3)n1 | n | n | n | n | n
Cc1ccc(NC(=O)c2ccc3c(c2)OCO3)cc1Cl | n | n | n | n | n
CCCC[C@@]1(C2CCCC2)Cc2cc(OCC(=O)O)c(Cl)c(Cl)c2C1=O | 46.8 | n | n | n | n
COC(=O)c1ccccc1NC(=O)C/C(C)=N/NC(=O)Cc1ccc(Cl)cc1 | n | n | n | n | n
COC(=O)c1cc2c(c3c4cc(OC)ccc4n(S(=O)(=O)c4cccc(C)c4)c13)C(=O)N(Cc1ccccc1OC)C2 | n | n | x | x | n
C=C1C(=O)C=C2CN(C(=O)c3ccccc3)[C@@](Cc3ccc(F)cc3)(C(=O)OC)[C@@H]12 | x | x | 71.9 | n | x
COc1ccc(NC(=O)CSc2nc(N)c3cc4c(nc3n2)CCCC4)cc1 | n | n | n | n | n
CCOc1ccc(N(CC(=O)Nc2c(C)n(C)n(-c3ccccc3)c2=O)S(=O)(=O)c2ccc(C)c(C)c2)cc1 | n | n | x | x | x
Cc1cc(N2C(=O)C(O)=C(C(=O)c3cc4ccccc4o3)C2c2ccc([N+](=O)[O-])cc2)no1 (stereo not given) | 45.5 | n | n | n | n

Screening data deposited in PubChem by several laboratories.
